The results in this text go back to ChEMBL document CHEMBL4680153, “New Spisulosine Derivative promotes robust autophagic response to cancer cells” (Eur J Med Chem, 2020).

The test system of assay [1] is MCF7. As to the kind of experiment: Antiproliferative activity against human MCF7 cells assessed as reduction in cell growth at 10 uM incubated for 48 hrs by SRB assay relative to control. Format: functional. The gist of the method:
(§1)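 Early-passage cells plated at 40% confluency and left overnight, then exposed to 10 μM compound for 48 h. Growth was measured by sulforhodamine B staining, with absorbance at 510 nm. Percent growth inhibition was calculated against untreated cells.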

For assay [2], the system named is DLD-1. As to the kind of experiment: Antiproliferative activity against human DLD-1 cells assessed as reduction in cell growth at 10 uM incubated for 48 hrs by SRB assay relative to control. The class given is functional. The procedure, abridged: as §1
On the technique in general: Sulforhodamine B stains cellular protein and so reports cell mass.

In assay [3] the test system is HT-29. In words: Antiproliferative activity against human HT-29 cells assessed as reduction in cell growth at 10 uM incubated for 48 hrs by SRB assay relative to control. The class given is functional. The procedure, abridged: as §1
In assay [4] the test system is MDA-MB-231. As to the kind of experiment: Antiproliferative activity against human MDA-MB-231 cells assessed as reduction in cell growth at 10 uM incubated for 48 hrs by SRB assay relative to control. The class given is functional. The procedure, abridged:
as §1

Assay [5] relates to A549. In words: Antiproliferative activity against human A549 cells assessed as reduction in cell growth at 10 uM incubated for 48 hrs by SRB assay relative to control. Format: functional. The gist of the method: as §1
Assay [6] deals with NCI-H358. As to the kind of experiment: Antiproliferative activity against human NCI-H358 cells assessed as reduction in cell growth at 10 uM incubated for 48 hrs by SRB assay relative to control. The class given is functional. The procedure, abridged:
as §1

Assay [7] has as its system PC-3. As to the kind of experiment: Cytotoxicity against human PC-3 cells assessed as reduction in cell viability incubated for 48 hrs by MTT assay. The following applies: PC-3, 48 h. The class given is functional, cell-based.
Assay [8] deals with DLD-1. In words: Induction of autophagy in human DLD-1 cells assessed as reduction in cell viability at 7.5 uM incubated for 24 hrs in presence of Bafilomycin-A1 by crystal violet staining based phase contrast microscopic analysis. The class given is functional.
Assay [9] has as its system DLD-1. In words: Induction of apoptosis in human DLD-1 cells assessed as early apoptotic cells at 7.5 uM incubated for 18 hrs by Annexin V-FITC and propidium iodide staining based flow cytometry analysis (reference value: 4.95 %). Format: functional. On the technique in general: In flow cytometry, cells or beads pass a laser one at a time.
Assay [10] concerns DLD-1. In words: Induction of apoptosis in human DLD-1 cells assessed as necrotic cells at 7.5 uM incubated for 18 hrs by Annexin V-FITC and propidium iodide staining based flow cytometry analysis (reference value: 4.1 %). Format: functional.
For assay [11], the system named is DLD-1. As to the kind of experiment: Induction of apoptosis in human DLD-1 cells assessed as late apoptotic cells at 7.5 uM incubated for 18 hrs by Annexin V-FITC and propidium iodide staining based flow cytometry analysis (reference value: 5.7 %). The class given is functional.
Assay [12] relates to DLD-1. In words: Induction of apoptosis in human DLD-1 cells assessed as viable cells at 7.5 uM incubated for 18 hrs by Annexin V-FITC and propidium iodide staining based flow cytometry analysis (reference value: 85.2 %). Conditions: read-out: Activity. Format: functional.
In assay [13] the test system is DLD-1. In words: Induction of apoptosis in human DLD-1 cells assessed as increase in PARP cleavage at 5 to 7.5 uM by Western blot analysis. The class given is functional, cell-based. Conditions: dose 5-7.5 µM. The procedure, abridged:
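DLD-1 cells were treated at 7.5 μM for 18 h and lysed in NP-40 buffer containing protease and phosphatase inhibitors. Protein was quantified by BCA, and equal amounts were run on 15% SDS-PAGE and transferred to PVDF. Cleaved PARP was probed and detected by enhanced chemiluminescence.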

Assay [14] relates to HL-60. In words: Cytotoxicity against human HL-60 cell. The class given is functional, cell-based.
The test system of assay [15] is LNCaP. In words: Cytotoxicity against human LNCaP cells assessed as reduction in cell viability incubated for 48 hrs by MTT assay. Format: functional, cell-based.
The test system of assay [16] is HCT-116. In words: Cytotoxicity against human HCT-116 cell. The class given is functional, cell-based.
The test system of assay [17] is KB. As to the kind of experiment: Cytotoxicity against human KB cell. The class given is functional, cell-based.

The source made the active and inactive calls. The calls are words filed in the database; no cut-off is given here.

As to `CCCCCCCCCCCCCC[C@H](O)[C@H](CN(C(C)C)C(C)C)NC(=O)OC(C)(C)C`, the inhibition at 10 µM was 25.3% in assay [1]; 34.8% in [2]; 11.6% in [3]; -1.17% in [4]; 22.9% in [5]; 11.3% in [6].

Turning to `COc1cccc2c1C(=O)c1c(O)c3c(c(O)c1C2=O)C[C@@](O)(C(=O)CO)C[C@@H]3O[C@H]1C[C@H](N)[C@H](O)[C@H](C)O1` [DOXORUBICIN], the inhibition at 10 µM in assay [1] was 88.5%; in [2] it was 76.7%; in [3], 78.4%; in assay [4], 80.2%; in assay [5], 80.2%; in [6], 77.5%.

In the case of `CCCCCCCCCCCCCC[C@H](OCOC)[C@H](CN1CCN(C)CC1)NC(=O)OC(C)(C)C`, the inhibition at 10 µM in [1] turned out to be 28%; in assay [2] it was 31.9%; in assay [4] it was 24%; in [5] it was 18.2%; in assay [6], 18.9%.

Turning to `CCCCCCCCCCCCCC[C@H](O)[C@H](Cc1ccc(OC)cc1)NC(=O)OC(C)(C)C`, the inhibition at 10 µM was 8.77% in assay [1]; 27.9% in assay [2]; -7.41% in [3]; -16.5% in assay [4]; 23.4% in assay [5]; 6.37% in [6].

With `CCCCCCCCCCCCCC[C@H](OCOC)[C@H](CN1CCSCC1)NC(=O)OC(C)(C)C`, the inhibition at 10 µM is 24% in assay [1]; 58.5% in [2]; 8.57% in assay [3]; 4.73% in assay [4]; 29.9% in [5]; 22.7% in [6].

For the compound `CCCCCCCCCCCCCC[C@H](O)[C@H](CN1CCSCC1)NC(=O)OC(C)(C)C`, the inhibition at 10 µM in assay [1] stood at 30.2%; in [2] it was 32.4%; in assay [3], 12%; in [4], 6.84%; in assay [5] it was 32%; in assay [6], 10.8%.

With `CCCCCCCCCCCCCC[C@H](O)[C@H](CO[Si](c1ccccc1)(c1ccccc1)C(C)(C)C)NC(=O)OC(C)(C)C`, the inhibition at 10 µM in assay [1] is 2.79%; in [2], 10.4%; in [3], -14.4%; in assay [4] it was -37.5%; in assay [5], 14.6%; in assay [6] it was 3.11%.

Regarding `CCCCCCCCCCCCCC[C@H](OCOC)[C@H](CN(CC)CC)NC(=O)OC(C)(C)C`, the inhibition at 10 µM in assay [1] was 25.2%; in assay [2] it was 46.2%; in [3] it was -3.21%; in assay [4], 0.84%; in [5], 27.5%; in [6], 14.9%.

On to `CCCCCCCCCCCCCC[C@H](OCOC)[C@H](CN1CCCCC1)NC(=O)OC(C)(C)C`, for which the inhibition at 10 µM in [1] amounted to 27.3%; in assay [2], 43.7%; in assay [3] it was 14.2%; in assay [4], 9.84%; in assay [5], 19%; in [6], 15.2%.

For `CCCCCCCCCCCCCC[C@H](OCOC)[C@H](CO[Si](c1ccccc1)(c1ccccc1)C(C)(C)C)NC(=O)OC(C)(C)C`, the inhibition at 10 µM in assay [1] is -7.95%; in [2], -14.6%; in [3], -18.8%; in [4], -28%; in assay [5], 15.1%; in assay [6] it was -2.89%.

In the case of `CCCCCCCCCCCCCC[C@H](O)[C@H](CN(CC)CC)NC(=O)OC(C)(C)C`, the inhibition at 10 µM in assay [1] is 18.7%; in [2], 14.7%; in assay [4] it was -1.45%; in assay [5], 18.5%; in [6] it was 8.37%.

On to `CCCCCCCCCCCCCC[C@H](OCOC)[C@H](CO)NC(=O)OC(C)(C)C`, for which the inhibition at 10 µM is 10.2% in [1]; 54.8% in [2]; 22% in assay [3]; -5.67% in assay [4]; 25.9% in assay [5]; 18.4% in [6].

As to `CCCCCCCCCCCCCC[C@H](OCOC)[C@H](CN(CCCC)CCCC)NC(=O)OC(C)(C)C`, the inhibition at 10 µM in assay [1] was 27.1%; in assay [2] it was 56%; in assay [3] it was 15%; in assay [4], 22.3%; in assay [5] it was 42.2%; in assay [6], 25.1%.

For `CCCCCCCCCCCCCC[C@H](O)[C@H](CN(CCCC)CCCC)NC(=O)OC(C)(C)C`, the inhibition at 10 µM in assay [1] was 21.5%; in assay [2], 23.4%; in [3], 9.83%; in [4], -9.61%; in [5], 30%; in assay [6], 9.4%.

`CCCCCCCCCCCCCC[C@H](OCOC)[C@H](CN(C(C)C)C(C)C)NC(=O)OC(C)(C)C`: the inhibition at 10 µM came out at 26.9% in assay [1]; 53.9% in assay [2]; 19.9% in [3]; 31% in assay [4]; 22.6% in [5]; 26.6% in assay [6].

Regarding `CCCCCCCCCCCCCCC[C@@H](O)[C@H](C)N`, the IC50 in assay [7] was determined as 1 µM; in assay [14] it was 0.1 µM; in [15], 1 µM; in assay [16], 0.1 µM; in assay [17], 0.1 µM. The outcome in [8] and in [13] was Active. The values for the Activity in [9], in [10] and in assay [11] were 14.2%, 4.2% and 3.4%, respectively. The viability at 7.5 µM in assay [12] was determined as 78%.

In the case of `CC(C)(C)OC(=O)N[C@H](CO)CO[Si](c1ccccc1)(c1ccccc1)C(C)(C)C`, the inhibition at 10 µM in assay [1] is 28.3%; in assay [2], 73.5%; in assay [3], 46.2%; in assay [4], 32.3%; in assay [5] it was 25.4%; in [6], 53.4%.

What is called inhibition is the drop in the measured response relative to a control, in per cent. One may read the IC50 as the concentration that gives 50% inhibition.
